Assay outcomes from PubChem BioAssay.
ROMK primary – modulates human ROMK potassium channel activity | hit rate 2% among 130,000 | Tet-inducible ROMK, thallium flux fluorescence; actives lie on both sides | B-score at 10 µM;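 active means signal ratio slope over the read window, or its plate-corrected B-score, at least 3 SD from the plate mean, either direction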;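 further: B-score of the F/F0 ratio slope over 7 to 12 s after thallium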
KCC2 mod – modulators of human KCC2 chloride dependent transport; B-score of Tl+ flux slope (higher = more flux/activation; lower = inhibition) at 10 µM; KCC2 cells, thallium flux FluoZin-2 fluorescence; AID 1456; hit rate 2.2% among 190,000; Q9H2X9;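 active means thallium flux slope and its plate-corrected score both differing from the plate sample mean at a set confidence after two filtering rounds, in either direction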;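 further: slope of fluorescence scaled to starting intensity during 10 to 20 s after thallium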
PKD1 kinase inh – PKD1 (human) kinase inhibition; inhibition, % (concentration not given with the values); hit rate 0.056% among 200,000; Q15139; PKD1 kinase fluorescence polarization assay; in the data active means inhibition above about 50%
Mdm2 ligase inh – Mdm2 E3 ligase (human) inhibition. cell-based MDM2 ubiquitination luciferase reporter, 2 h; 0 = plate control, 100 = twice control, blank-subtracted. AID 1230. hit rate 0.11% among 210,000. signal enhancement, % at 5 µM;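 active means signal enhancement of 30% or more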;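 further: luminescence tracks abundance of the self-degrading MDM2-luciferase fusion protein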
Target sequence (Q00987 whole entry, looked up, the tested form may be a part): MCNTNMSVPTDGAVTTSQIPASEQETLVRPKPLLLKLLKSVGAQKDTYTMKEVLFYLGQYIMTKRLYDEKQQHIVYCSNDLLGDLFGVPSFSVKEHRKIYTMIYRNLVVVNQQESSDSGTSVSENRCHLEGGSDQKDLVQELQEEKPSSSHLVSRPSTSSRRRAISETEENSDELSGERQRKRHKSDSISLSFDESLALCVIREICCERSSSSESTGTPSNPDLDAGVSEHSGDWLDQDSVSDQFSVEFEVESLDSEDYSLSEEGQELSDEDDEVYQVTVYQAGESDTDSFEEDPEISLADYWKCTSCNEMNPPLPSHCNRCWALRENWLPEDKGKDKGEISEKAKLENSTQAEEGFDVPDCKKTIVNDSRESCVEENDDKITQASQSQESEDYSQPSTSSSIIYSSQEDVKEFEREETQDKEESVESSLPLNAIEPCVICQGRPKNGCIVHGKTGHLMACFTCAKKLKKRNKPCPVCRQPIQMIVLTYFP
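Material: Stable MDM2–luciferase fusion reporter cells | Amount: 2000 cells seeded into each well | Dosing: One concentration, 5 µM, with 0.2% DMSO | Incubation: 4 h cell settling then 2 h compound exposure, 37 °C | Measured by: Luciferase luminescence | Read-out basis: % enhancement relative to plate controls after blank subtraction | Benchmarks: Control and blank well means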
p97 ATPase inh – human p97 ATPase inhibition; inhibition, % at 8 µM; AID 1481; P55072; hit rate 0.42% among 220,000; recombinant p97 ATPase, Kinase-Glo ATP luminescence, 3 h; in the data active means inhibition above about 15%;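 further: 0% = DMSO vehicle and 100% = wells lacking enzyme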
DTT redox prof – compounds producing H2O2 with reducing agent – biochemical, NIH compound library profiling, artefact control for MLSCN library redox annotation, primary screen; DTT-dependent redox cycling H2O2, phenol red/HRP absorbance; 100% = 100 µM peroxide control, 0% = buffer; hit rate 0.03% among 200,000; activation, % at 10 µM;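 active means activation of at least 50% relative to the plate's high and low controls in the primary single-dose screen; inactive means activation below 50%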;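 further: compound incubated with DTT at 0.8 mM final as the reducing agent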
KCC2 secondary – confirmation of human KCC2 transport modulators; shares compounds with KCC2 mod; HEK293-KCC2, thallium flux, FluoZin2 fluorescence; hits give high values; normalised thallium flux (F/F0 slope) at 10 µM; hit rate 15% among 3,700;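 active means thallium flux slope above the same plate's solvent-only control mean plus 3 SD; inconclusive means the two replicate wells disagree; inactive means no significant difference from solvent-only control wells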
KCC2 bumet counter – thallium flux persisting under bumetanide in KCC2 cells, counter-screen secondary assay; hit rate 49% among 3,700; HEK293-KCC2 + bumetanide/ouabain, thallium flux FluoZin2; hits give high values; normalized thallium flux at 10 µM; shares compounds with KCC2 mod;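 active means thallium entry rate above the same plate's blocked-transporter control wells by more than 3 SD; inconclusive means the two repeat wells disagree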;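 further: raw slope of fluorescence over initial fluorescence between 10 and 20 s after thallium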
KCC2 secondary2 – KCC2 (human) modulation, second secondary assay; shares compounds with KCC2 mod; HEK293-KCC2, thallium flux FluoZin2 fluorescence; actives lie on both sides; F/F0 rise rate, 10–20 s post-thallium; normalized thallium flux at 10 µM; hit rate 23% among 3,700;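 active means thallium flux slope more than 3 SD above or below the plate's solvent-only control mean, mostly below; inconclusive means the two repeat wells disagreed; inactive means no significant shift from solvent-only controls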;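 further: raw slope with 0.1% DMSO as baseline and bumetanide as block control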
HEK counter1 – parental HEK flux effect, counter-screen; shares compounds with KCC2 mod; HEK293 parental cells, thallium flux FluoZin2, ouabain; baseline-ratio fluorescence slope, 10–20 s after thallium; thallium flux rate (normalised fluorescence) at 10 µM; hit rate 46% among 3,700; AID 1716;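 active means thallium flux rate significantly above the same plate's solvent-only control wells, beyond their mean plus 3 SD; inconclusive means the two replicate wells gave conflicting results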
KCC2 retest ouab – KCC2 (human) modulation, ouabain retest | shares compounds with KCC2 mod | HEK293-KCC2, thallium flux FluoZin2 fluorescence; bidirectional: low = inhibitor, high = activator | raw Tl+ flux slope (below DMSO = inhibition, above = activation) at 10 µM | hit rate 48% among 3,700;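 active means thallium flux slope beyond 3 SD from same-plate DMSO control mean in most replicates, usually higher, sometimes lower; inconclusive means repeat tests gave conflicting results; inactive means no significant difference from controls in most replicates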;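 further: slope of initial-normalized fluorescence between seconds 10 and 20 after thallium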
HEK293 Tl flux2 – acts in parental HEK cells, second KCC2 counter-screen; shares compounds with KCC2 mod; HEK293 parental, thallium flux FluoZin-2 fluorescence slope; thallium flux slope at 10 µM; hit rate 33% among 3,700; AID 1718;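 active means thallium flux slope above the same plate's solvent-control mean plus 3 SD in both duplicate wells; inconclusive means duplicate wells that disagreed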;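 further: run without ouabain in cells lacking the KCC2 cotransporter; slope of fluorescence scaled to its starting value between 10 and 20 s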
* = called active by the depositor; ? = inconclusive; . = no result shown. Compounds with a hit are over-represented: about 3.4% of the library has one in this group of screens.

SMILES	ROMK primary	KCC2 mod	PKD1 kinase inh	Mdm2 ligase inh	p97 ATPase inh	DTT redox prof	KCC2 secondary	KCC2 bumet counter	KCC2 secondary2	HEK counter1	KCC2 retest ouab	HEK293 Tl flux2
COc1ccc2[nH]c(=O)c(C(c3nnnn3CC3CCCO3)N3CCc4ccccc4C3)cc2c1 (centres undefined)	.	-5.1*	-2	-10	5	2	0.0096	0.007	0.029	0.0071	0.03	0.0099
CCN(CCCn1c(=S)[nH]c2ncccc2c1=O)c1ccccc1	.	78*	-4	-5	2	1	0.019*	0.14*	0.038	0.12*	0.12*	0.023*
Cc1cc2oc(C(=O)Nc3ccc(S(=O)(=O)N4CCCC(C)C4)cc3)cc(=O)c2cc1Cl (centres undefined)	.	-0.089	1	2	4	1	.	.	.	.	.	.
CCCOc1ccc(NC2=CC(=O)CC(C)(C)C2)cc1	0.68	.	13	-5	-7	0	0.0062	0.0051	0.03	0.0077	0.018	0.011
C=CCOc1ccccc1/C=C/C(=O)O	0.82	-0.12	-11	-6	-3	-1	.	.	.	.	.	.
CCOc1ccc(NC(=S)NC(=O)/C=C/c2ccc(C)cc2)c([N+](=O)[O-])c1	0.49	-0.24	-1	-68	5	-4	.	.	.	.	.	.
CC1CCc2sc(-c3n[nH]c(=S)o3)cc2C1 (centres undefined)	1.9	39*	-2	-3	-2	-3	0.021*	0.1*	0.032	0.03*	0.053*	0.015*
O=C(O)c1ccccc1C(=O)Nc1ccc(-n2nc(C(F)(F)F)cc2C(F)(F)F)cc1	.	0.6	.	0	0	.	.	.	.	.	.	.
Cc1ccc(-c2nnn(CC(=O)N(c3ccccc3)C(C(=O)NC3CCCC3)c3ccco3)n2)o1 (centres undefined)	.	.	-2	-75	0	2	.	.	.	.	.	.
COc1ccc(CCNc2oc(Cc3ccccc3)nc2C#N)cc1OC	-0.82	.	-7	-13	-8	-1	.	.	.	.	.	.
O=C(C1CC1)N1CCc2cc(S(=O)(=O)NC3CCN(Cc4ccccc4)CC3)ccc21	-0.3	.	-10	0	2	0	0.0093	?	?	0.0078	0.016*	0.011
NC(=S)N/N=C/c1coc2ccc(Br)cc2c1=O	0.051	-0.72	.	-10	4	.	.	.	.	.	.	.
Cc1ccc(C)c(S(=O)(=O)NC(Cc2c[nH]c3ccccc23)C(=O)O)c1 (centres undefined)	0.2	0.057	0	-5	2	0	.	.	.	.	.	.
O=C(Nc1ncccc1Cl)C(Sc1ccccc1)c1ccccc1 (centres undefined)	-0.77	-0.037	-12	-13	1	-5	.	.	.	.	.	.
O=C(NC(=S)Nc1ccc(CN2CCOCC2)cc1)c1ccco1	.	11*	.	-16	-2	.	?	0.034*	0.034	0.013*	0.039*	0.012*
CCOc1cc(C2NN=C(c3ccccc3)S2)ccc1OCc1ccccc1Cl (centres undefined)	-0.46	6*	8	0	0	-3	0.0085	0.0045	0.031	0.0077	0.019	0.01
